The values that follow come from ChEMBL document CHEMBL1153030, “Synthesis, structural characterisation and biological evaluation of fluorinated analogues of resveratrol” (Bioorg Med Chem, 2009).

One data set has as its system NCI-H460. Kind of data set: Antiproliferative activity against human NCI-H460 cells assessed as cell growth at 100 uM after 48 hrs by alamar blue assay. In kind it is functional. The note with it: NCI-H460, 48 h, read-out: Activity. The method, boiled down: (§1)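 DTP three cell line one-dose prescreen: MCF7 (breast), NCI-H460 (lung), SF-268 (CNS). Cells inoculated and preincubated in microtiter plate, then single concentration of test agent added, 48 h incubation. Alamar blue endpoint. Growth expressed as percent of untreated control cells.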

A further data set deals with MCF7. Kind of data set: Antiproliferative activity against human MCF7 cells assessed as cell growth at 100 uM after 48 hrs by alamar blue assay. It counts as functional. The note with it: MCF7, 48 h, read-out: Activity. The method, boiled down:
as §1
For orientation: The colour change of resazurin is a common sign of viable cells or microbes.

In another data set the test system is SF-268. Kind of data set: Antiproliferative activity against human SF268 cells assessed as cell growth at 100 uM after 48 hrs by alamar blue assay. In kind it is functional. To be noted: SF-268, 48 h, read-out: Activity. In short, it runs like this: as §1
The nature of data set [1]: Antiproliferative activity against MRP1-expressing human DLKP cells assessed as cell proliferation at 10 uM after 5 days by acid phosphatase assay. It counts as functional. To be noted: 120 h, read-out: Activity. The method, boiled down:
(§2)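 Cell lines DLKP, DLKP-A and HT-144, seeded at 1 × 10³ cells/well (DLKP and DLKP-A) or 3 × 10³ cells/well (HT-144, higher density needed for cell-contact-dependent growth). 5 day drug exposure. Compounds tested alone and in combination with the P-gp/MRP1 substrate epirubicin. Read-out is cell proliferation (%) relative to untreated control.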

The nature of data set [2]: Antiproliferative activity against P-gp expressing human DLKP-A cells assessed as cell proliferation at 10 uM after 5 days by acid phosphatase assay. In kind it is functional. The note with it: for growth at 10 µM: Homo sapiens, DLKP-A, 120 h, read-out: Activity. The method, boiled down:
as §2

Data set [3] in a line: Solubility in DMSO-containing medium. In kind it is physicochemical. The method, boiled down: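 Compounds were solubilised in a minimum amount of DMSO, then solubility was tested in culture media. A minimum concentration of 0.5 mg/ml in media was required before biological evaluation.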
The nature of data set [4]: Solubility of the compound in cell media. To be noted: cell culture media.
Data set [5] can be described thus: Antiproliferative activity against MRP1-expressing human DLKP cells after 5 days by acid phosphatase assay. It counts as functional, cell-based. The note with it: 120 h. The method, boiled down:
as §2

Data set [6] is described as follows: Antiproliferative activity against P-gp expressing human DLKP-A cells after 5 days by acid phosphatase assay. It counts as functional, cell-based. The note with it: 120 h. The method, boiled down: as §2
The subject of data set [7] is HT-144. Kind of data set: Antiproliferative activity against human HT144 cells after 5 days by acid phosphatase assay. It counts as functional, cell-based. To be noted: HT-144, 120 h. In short, it runs like this:
as §2

The nature of data set [8]: Antiproliferative activity against MRP1-expressing human DLKP cells assessed as cell proliferation at 5 uM after 5 days by acid phosphatase assay. In kind it is functional. To be noted: 120 h, read-out: Activity. The method, boiled down:
as §2

Data set [9] in a line: Antiproliferative activity against P-gp expressing human DLKP-A cells assessed as cell proliferation at 5 uM after 5 days by acid phosphatase assay. In kind it is functional. The note with it: 120 h, read-out: Activity. In short, it runs like this:
as §2

Data set [10] concerns HT-144. The data set is described as follows: Antiproliferative activity against human HT144 cells assessed as cell proliferation at 20 uM after 5 days by acid phosphatase assay. In kind it is functional. To be noted: HT-144, 120 h, read-out: Activity. The method, boiled down: as §2
Data set [11] in a line: Aqueous solubility of the compound. It counts as physicochemical. The note with it: buffer.
The next data set has as its system T47D. Kind of data set: Anticancer activity against human T47D cells. It counts as functional, cell-based. The method, boiled down:
(§3)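 NCI 60 human tumour cell line panel; GI50, IC50, LC50 and TGI values calculated for each cell line.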

For a further data set, the system named is HL-60(TB). Kind of data set: Anticancer activity against human HL-60(TB) cells. It counts as functional, cell-based. In short, it runs like this: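 Tested in the DTP 60 human tumour cell line panel, which covers leukaemia, lung, colon, CNS, melanoma, ovarian, renal, prostate and breast lines. GI50, IC50, LC50 and TGI were calculated for each cell line.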

The test system of a further data set is EKVX. The data set is described as follows: Anticancer activity against human EKVX cells. In kind it is functional, cell-based. The method, boiled down: as §3
A further data set deals with SK-MEL-28. Kind of data set: Anticancer activity against human SK-MEL-28 cells. It counts as functional, cell-based. In short, it runs like this:
as §3

The subject of a further data set is SNB-75. The data set is described as follows: Anticancer activity against human SNB75 cells. In kind it is functional, cell-based. The method, boiled down: as §3
In the next data set the test system is SK-OV-3. The data set is described as follows: Anticancer activity against human SKOV3 cells. It counts as functional, cell-based. The method, boiled down: as §3
A further data set has as its system RXF 393. The data set is described as follows: Anticancer activity against human RXF393 cells. In kind it is functional, cell-based. In short, it runs like this:
as §3

In a further data set the test system is DU-145. Kind of data set: Anticancer activity against human DU145 cells. In kind it is functional, cell-based. In short, it runs like this: as §3
The next data set concerns HT-29. The data set is described as follows: Anticancer activity against human HT-29 cells. In kind it is functional, cell-based. The method, boiled down: as §3
The nature of data set [12]: Antiproliferative activity against P-gp expressing human DLKP-A cells assessed as cell proliferation at 1.5 uM after 5 days by acid phosphatase assay. To be noted: 120 h, read-out: Activity. In kind it is functional. The method, boiled down:
as §2

The subject of data set [13] is HT-144. The data set is described as follows: Antiproliferative activity against human HT144 cells assessed as cell proliferation at 0.005 uM after 5 days by acid phosphatase assay. In kind it is functional. To be noted: HT-144, 120 h, read-out: Activity. In short, it runs like this:
as §2

The nature of data set [14]: Antiproliferative activity against MRP1-expressing human DLKP cells assessed as cell proliferation at 0.01 uM after 5 days by acid phosphatase assay. It counts as functional. The note with it: 120 h, read-out: Activity. The method, boiled down: as §2

Some results are limits rather than exact numbers.

With `COc1ccc(/C=C/c2cc(F)cc(F)c2)cc1`, the growth at 100 µM turned out to be 105% with NCI-H460, 84% in the data set on MCF7 and 111% in the data set on SF-268.

With `COc1cc(/C=C/c2ccc(F)cc2)cc(OC)c1`, the growth at 100 µM is 60% in the data set on NCI-H460, 67% with MCF7 and 105% with SF-268.

Consider `Fc1ccc(/C=C/c2cc(F)cc(F)c2)cc1`, for which the growth at 100 µM worked out at 101% with NCI-H460, 82% in the data set on MCF7 and 111% in the data set on SF-268.

Turning to `CC(=O)Nc1ccc(/C=C/c2cc(F)cc(F)c2)cc1`, the growth at 10 µM in data set [1] came to 75%; in data set [2] it was 78%. The solubility entry in data set [3] and in data set [4] was “Soluble” in each case. The same molecule came in with an IC50 in data set [5] of 39 µM.

Take `CC(=O)Nc1cc(/C=C/c2ccc(F)cc2)cc(NC(C)=O)c1`: the growth at 10 µM in data set [1] was found to be 94%; in data set [2] it was 96%. For the same molecule, the solubility entry in data set [3] and in data set [4] was “Soluble” each time. The values for the IC50 in [6] and in data set [5] were more than 50 µM and 50 µM, respectively.

Take `Nc1cc(N)cc(/C=C/c2ccc(F)cc2)c1`: the growth at 10 µM in [1] amounted to 87%; in data set [2], 98%. Besides, the solubility entry in data set [3] and in data set [4] was “Soluble” in each case. Moreover, the IC50 in [6] and in data set [5] was more than 50 µM in each case.

Turning to `CC(=O)Oc1cc(/C=C/c2ccc(F)cc2)cc(OC(C)=O)c1`, the IC50 with HT-144 [7] stood at 56 µM; in data set [6] it was 19 µM; in data set [5], 25 µM. Moreover, the growth at 5 µM in data set [8] came to 100%; in [9], 89%. Besides, the solubility entry in data set [3] and in data set [4] was “Soluble” each time. In the data set with HT-144 [10], the growth at 20 µM amounted to 100%.

Take `NCC(=O)Nc1ccc(/C=C/c2cc(F)cc(F)c2)cc1.O=C(O)C(F)(F)F`: the solubility result in data set [11] and in [3] was “Soluble” in each case.

For `O=C(Nc1cc(/C=C/c2ccc(F)cc2)cc(NC(=O)C(F)(F)F)c1)C(F)(F)F`, the growth at 10 µM in [1] turned out to be 95%; in data set [2] it was 84%. For the same molecule, the solubility entry in data set [3] and in data set [4] was “Soluble” each time. Besides, the 50% inhibitory concentration (IC50) in data set [6] was found to be 20 µM; in data set [5], 28 µM.

On to `Oc1ccc(/C=C/c2cc(F)cc(F)c2)cc1`, for which the concentration for half-maximal inhibition (IC50) in the data set with HT-144 [7] amounted to 59 µM; in [6], 14 µM; in [5] it was 6 µM. Moreover, the growth at 5 µM in data set [8] worked out at 74%; in [9], 85%. Besides, the solubility result in [3] and in [4] was “Soluble” in each case. Moreover, the growth at 20 µM with HT-144 [10] is 105%.

On to `CC(=O)Oc1cc(O)cc(/C=C/c2ccc(F)cc2)c1`, for which the IC50 was 54 µM with HT-144 [7], 21 µM in data set [6] and 21 µM in data set [5]. The growth at 5 µM in data set [8] worked out at 98%; in data set [9] it was 90%. In addition, the solubility entry in [3] and in [4] was “Soluble” throughout. Moreover, in the data set with HT-144 [10], the growth at 20 µM is 110%.

`CC(=O)Oc1ccc(/C=C/c2cc(F)cc(F)c2)cc1`: the GI50 stood at 128 µM in the data set on T47D; 117 µM with HL-60(TB); 117 µM with EKVX; 83.1 µM in the data set with SK-MEL-28; 90.9 µM with SNB-75; 96.5 µM in the data set on SK-OV-3. In addition, the GI50 in the data set with RXF 393 came to 202 µM; in the data set on DU-145 it was 128 µM; in the data set on HT-29, 80.6 µM. Further, the IC50 was determined as 79.8 µM with T47D; 36 µM with HT-144 [7]; 54.6 µM with HL-60(TB); 78.7 µM in the data set with EKVX; 70.1 µM in the data set on SK-MEL-28; 60.3 µM in the data set on SNB-75. Further, the IC50 was determined as 83.1 µM in the data set with SK-OV-3; 75.9 µM in the data set with RXF 393; 10 µM in data set [6]; 100 µM with DU-145; 73.7 µM with HT-29; 7 µM in [5]. The growth at 100 µM in the data set on NCI-H460 is 7%; with MCF7 it was 22%; in the data set on SF-268, 1%. Besides, the growth at 5 µM in data set [8] amounted to 52%; in data set [9], 50%. In addition, the solubility result in [3] and in data set [4] was “Soluble” in each case. For the same molecule, in the data set on HT-144 [10], the growth at 20 µM is 85%.

For `COc1cccc2c1C(=O)c1c(O)c3c(c(O)c1C2=O)C[C@@](O)(C(=O)CO)C[C@@H]3O[C@H]1C[C@H](N)[C@@H](O)[C@H](C)O1` [EPIRUBICIN], the growth at 1.5 µM in [12] turned out to be 66%. Also, the growth at 0.005 µM in the data set with HT-144 [13] amounted to 91%. In addition, the growth at 0.01 µM in data set [14] came out at 64%.

`Oc1ccc(/C=C/c2cc(O)cc(O)c2)cc1` [RESVERATROL]: the values for the growth at 10 µM in data set [1] and in [2] were 38% and 67%, respectively. Also, the IC50 was 40 µM in the data set with HT-144 [7], 15 µM in data set [6] and 10 µM in data set [5]. The Activity in [2] is on record as 66%. For the same molecule, the growth at 20 µM in the data set with HT-144 [10] is 100%.

In general, IC50 refers to the concentration at which inhibition is half-maximal. Read a high IC50 as a need for much substance. By GI50 is commonly meant the concentration at which growth is held to half of that of the control. Low readings indicate greater sensitivity of the cells, high ones lower sensitivity of the cells.
